Assay results as given in ChEMBL document CHEMBL1955737, “Diarylpyrimidine-dihydrobenzyloxopyrimidine hybrids: new, wide-spectrum anti-HIV-1 agents active at (sub)-nanomolar level” (J Med Chem, 2011).
pEC50: −log10 of the molar value.

Experiments:
[1] = test system: Human immunodeficiency virus type 1 reverse transcriptase (Human immunodeficiency virus 1), Q72547 [K103N]
[2] = Cytotoxicity against human MT4 cells assessed as cell viability by MTT assay; assay type: cell-based
[3] = molecular target: Human immunodeficiency virus type 1 reverse transcriptase (Human immunodeficiency virus 1) (UniProt Q72547)
[4] = test system: Human immunodeficiency virus 1; experiment: Antiviral activity against HIV 1 harboring reverse transcriptase Y181C mutant infected in human MT4 cells assessed as inhibition of virus-induced cytopathic effect after 5 days by MTT assay; assay type: functional, organism-based; details: Human immunodeficiency virus 1, MT4, 120 h
Outline: (§1)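 MT-4 cells (NIH AIDS Reagent Program) infected with the mutant HIV-1 strain in the presence of a range of drug concentrations. Mutant strains were from the MRC Centralised Facility for AIDS Reagents; IRLL98 carries K101Q, Y181C and G190A. Viable cells were counted by MTT colorimetry at day 5 post-infection. […] Values are means of at least two experiments.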

[5] = test system: Human immunodeficiency virus type 1 reverse transcriptase (Human immunodeficiency virus 1), Q72547 [Y181I]
[6] = test system: Human immunodeficiency virus 1; experiment: Antiviral activity against wild type HIV 1 NL4-3 infected in human MT4 cells assessed as inhibition of virus-induced cytopathic effect after 5 days by MTT assay; assay type: functional, organism-based; details: Human immunodeficiency virus 1, NL4-3, MT4, 120 h
[7] = test system: Human immunodeficiency virus 1; experiment: Antiviral activity against multidrug-resistant HIV 1 IRLL98 harboring reverse transcriptase K101Q/Y181C/G190a mutant infected in human MT4 cells assessed as virus-induced cytopathic effect after 5 days by MTT assay; assay type: functional, organism-based; details: Human immunodeficiency virus 1, IRLL98, MT4, 120 h
Outline: as §1

[8] = test system: Human immunodeficiency virus 1; experiment: Antiviral activity against HIV 1 harboring reverse transcriptase K103N mutant infected in human MT4 cells assessed as inhibition of virus-induced cytopathic effect after 5 days by MTT assay; assay type: functional, organism-based; details: Human immunodeficiency virus 1, MT4, 120 h
[9] = test system: Human immunodeficiency virus 1; experiment: Resistance ratio of EC50 for HIV 1 harboring reverse transcriptase K103N mutant infected in human MT4 cells to EC50 for wild type HIV 1 NL4-3 infected in human MT4 cells; assay type: functional
Outline: (§2)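 Fold change is the EC50 against the mutant strain (K103N, Y181C, Y188L or IRLL98) divided by the EC50 against wild-type NL4-3. Both EC50s come from MT-4 cells infected in the presence of a range of drug concentrations, with MTT viability read at day 5. Values are means of at least two experiments.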

[10] = test system: Human immunodeficiency virus 1; experiment: Antiviral activity against HIV 1 harboring reverse transcriptase Y188L mutant infected in human MT4 cells assessed as inhibition of virus-induced cytopathic effect after 5 days by MTT assay; assay type: functional, organism-based; details: Human immunodeficiency virus 1, MT4, 120 h
[11] = test system: Human immunodeficiency virus 1; experiment: Resistance ratio of EC50 for HIV 1 harboring reverse transcriptase Y188L mutant infected in human MT4 cells to EC50 for wild type HIV 1 NL4-3 infected in human MT4 cells; assay type: functional
Outline: as §2

[12] = test system: Human immunodeficiency virus 1; experiment: Ratio of ID50 for HIV 1 reverse transcriptase K103N mutant to ID50 for wild type HIV 1 NL4-3 reverse transcriptase
Outline: (§3)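 Recombinant HIV-1 RT (wild type or K103N, L100I, Y181I or Y188L), purified to >95%, at 2-4 nM. RNA-dependent DNA polymerase assay with 0.5 μg poly(rA)/oligo(dT) 10:1 (0.3 μM 3'-OH ends) and 10 μM [3H]dTTP in 8% final DMSO. Initial velocities were taken from aliquots sampled every 2 min. […] The ratio is mutant ID50 over wild-type ID50. Means of at least three experiments.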

[13] = test system: Human immunodeficiency virus 1; experiment: Resistance ratio of EC50 for HIV 1 harboring reverse transcriptase Y181C mutant infected in human MT4 cells to EC50 for wild type HIV 1 NL4-3 infected in human MT4 cells; assay type: functional
Outline: as §2

[14] = Selectivity index, ratio of CC50 for human MT4 cells to EC50 for HIV 1 NL4-3; assay type: toxicity, cell-based; details: read-out: Ratio CC50/EC50
Outline: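 CC50 from mock-infected MT-4 cells and EC50 against HIV-1 NL4-3 in infected MT-4 cells, both by day-5 MTT viability read-out; index computed as CC50/EC50(NL4-3); means of at least two experiments.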

[15] = test system: Human immunodeficiency virus 1; experiment: Ratio of ID50 for HIV 1 reverse transcriptase Y181I mutant to ID50 for wild type HIV 1 NL4-3 reverse transcriptase
Outline: as §3

[16] = test system: Human immunodeficiency virus 1; experiment: Ratio of ID50 for HIV 1 reverse transcriptase Y188L mutant to ID50 for wild type HIV 1 NL4-3 reverse transcriptase
Outline: as §3

[17] = test system: MT4; experiment: Ratio of MC1220 CC50 to compound CC50 for human MT4 cells; assay type: ADME, cell-based
[18] = Ratio of TMC120 CC50 to compound CC50 for human MT4 cells; assay type: ADME, cell-based
[19] = test system: Human immunodeficiency virus 1; experiment: Ratio of efavirenz EC50 to compound EC50 for wild type HIV 1 NL4-3 infected in human MT4 cells; assay type: functional
[20] = test system: Human immunodeficiency virus type 1 reverse transcriptase (Human immunodeficiency virus 1), Q72547 [L100I]
[21] = test system: Human immunodeficiency virus 1; experiment: Ratio of ID50 for HIV 1 reverse transcriptase L100I mutant to ID50 for wild type HIV 1 NL4-3 reverse transcriptase
Outline: as §3

| SMILES | ID50 [1] | CC50 [2] | ID50 [3] | pEC50 [4] | ID50 [5] | pEC50 [6] | pEC50 [8] | Ratio EC50 [9] | pEC50 [10] | Ratio EC50 [11] | Ratio [12] | Ratio EC50 [13] | selectivity ratio [14] | Ratio [15] | Ratio [16] | ID50 [20] | Ratio [21] | other results |
| --- | --- | --- | --- | --- | --- | --- | --- | --- | --- | --- | --- | --- | --- | --- | --- | --- | --- | --- |
| Cc1cc(C)c(Nc2ccnc(Nc3ccc(C#N)cc3)n2)c(C)c1 [DAPIVIRINE] | 100 nM | 3040 nM | 7 nM | 8.92 | > 1000 nM | 10.52 | 8.92 |  |  |  |  |  |  |  |  |  |  | pEC50 [7]: 9.52 |
| N#Cc1ccc(Nc2nc(Cl)cc(Cc3c(F)cccc3F)n2)cc1 | 4360 nM | > 2800 nM | 59 nM | 6.25 | > 80000 nM | 7.87 | 6.77 | 13 | 5.85 | 105 | 74 | 42 | > 209 |  |  |  |  |  |
| CC(c1cc(Cl)nc(Nc2ccc(C#N)cc2)n1)c1c(F)cccc1F (stereo not given) | 286 nM | > 2700 nM | 12 nM | 6.81 | 28600 nM | 8.82 | 7.29 | 34 | 6.08 | 557 | 24 | 102 | > 1800 | 2380 | 237 |  |  |  |
| N#Cc1ccc(Nc2nc(N)cc(Cc3c(F)cccc3F)n2)cc1 | 169 nM | 44600 nM | 11 nM | 7.15 | 17300 nM | 9.52 | 7.85 | 47 | 6.97 | 361 | 15 | 238 | 149000 | 1570 | 280 | 1510 nM | 137 | Ratio [17]: 2.5; selectivity ratio [18]: > 10; Ratio EC50 [19]: >10 |
| CC(c1cc(N)nc(Nc2ccc(C#N)cc2)n1)c1c(F)cccc1F (stereo not given) | 109 nM | 46100 nM | 11 nM | 7.35 | 11100 nM | 9.52 | 8.09 | 27 | 7.18 | 222 | 10 | 149 | 154000 | 1010 | 147 | 765 nM | 69 | Ratio [17]: 2.5; selectivity ratio [18]: > 10; Ratio EC50 [19]: >10 |
| O=C1Nc2ccc(Cl)cc2[C@@](C#CC2CC2)(C(F)(F)F)O1 [EFAVIRENZ] |  | 3170 nM |  | 8.00 |  | 8.50 | 6.46 |  |  |  |  |  |  |  |  |  |  | pEC50 [7]: 6.20 |
| N#Cc1ccc(Nc2nc(Cc3c(F)cccc3F)cc(=O)[nH]2)cc1 | 2600 nM | > 2500 nM | 0.8 nM | 6.46 | 56000 nM | 6.46 | 6.54 | 0.8 | < 5.60 |  | 3250 | 1 | > 7.3 | 70000 | 1550 | 1600 nM | 2000 |  |
| CC(c1ccnc(Nc2ccc(C#N)cc2)n1)c1c(F)cccc1F (stereo not given) | 248 nM | 37500 nM | 9 nM | 7.35 | 5910 nM | 9.30 | 7.56 | 55 | 7.00 | 200 | 28 | 89 | 75000 | 656 | 85 | 664 nM | 74 |  |
| Cc1c(C(C)c2c(F)cccc2F)nc(Nc2ccc(C#N)cc2)[nH]c1=O (stereo not given) | 125 nM | 1060 nM | 0.4 nM | 7.34 | 1400 nM | 8.54 | 7.21 | 21 | 6.64 | 79 | 312 | 16 | 367 | 3500 | 172 | 1000 nM | 2500 |  |
| Cc1cnc(Nc2ccc(C#N)cc2)nc1C(C)c1c(F)cccc1F (stereo not given) | 154 nM | 71400 nM | 6.9 nM | 7.37 | 5000 nM | 9.22 | 7.28 | 86 | 7.50 | 52 | 22 | 71 | 119000 | 725 | 43 | 128 nM | 19 |  |
| Cc1ccnc2c1NC(=O)c1cccnc1N2C1CC1 [NEVIRAPINE] |  | 7510 nM |  | < 5.12 | 35000 nM |  | 5.21 |  | < 5.12 |  |  |  |  |  |  |  |  | pEC50 [7]: < 4.72 |
| Cc1c(C(C)c2c(F)cccc2F)nc(N(C)C)[nH]c1=O (stereo not given) | 500 nM | > 17000 nM | 100 nM |  | 4000 nM |  |  |  |  |  | 5 |  |  | 40 | 5 | 1000 nM | 10 | pEC50 [7]: 6.69 |
| Cc1c(Cl)nc(Nc2ccc(C#N)cc2)nc1Cc1c(F)cccc1F | 445 nM | > 2700 nM | 17 nM | 5.60 | > 40000 nM | 7.67 | 6.13 | 23 | < 5.57 |  | 26 | 80 | > 125 |  | 371 |  |  |  |
| CC(c1cc(=O)[nH]c(Nc2ccc(C#N)cc2)n1)c1c(F)cccc1F (stereo not given) | 347 nM | > 2840 nM | 28 nM | 7.06 | 12300 nM | 8.04 | 7.25 | 6 | 6.19 | 72 | 12 | 10 | > 312 | 438 | 149 |  |  |  |
| Cc1c(Cc2c(F)cccc2F)nc(Nc2ccc(C#N)cc2)[nH]c1=O | 21400 nM | > 2840 nM | 200 nM | < 5.55 | > 80000 nM | 6.61 | 5.86 | 6 | < 5.55 |  | 107 |  | > 11.6 |  |  |  |  |  |
| Cc1cnc(Nc2ccc(C#N)cc2)nc1Cc1c(F)cccc1F | 262 nM | > 74300 nM | 9 nM | 6.45 | > 80000 nM | 8.48 | 7.05 | 27 | 5.99 | 308 | 29 | 108 | > 22500 |  |  | 2960 nM | 329 |  |
| N#Cc1ccc(Nc2nccc(Cc3c(F)cccc3F)n2)cc1 | 500 nM | > 77600 nM | 6 nM | 7.22 | 7470 nM | 9.30 | 7.17 | 136 | 6.65 | 450 | 83 | 120 | > 155000 | 1250 | 306 | 671 nM | 112 |  |
